Experimental data taken from paper PMC3064798 (Nucleic Acids Research, 2011).
“Also recorded” adds a separate entry of the source.

Legend:
Klenow(exo^−) polymerase = Klenow(exo^−) polymerase (Escherichia coli, UniProt P00582, D355A/E357A); test: PEP; type: biochemical
How it was run: (§1)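 Polymerase end-point assay for single-base incorporation. 5 nM BODIPY-FL-labelled primer-1 was hybridised to 40 nM oligoTemplate-4, with the interrogation base complementary to dU. Absence of a +1 band on the 377 gel image at 100 μM counts as not active. IC50 was averaged from triplicates ± 1 SD. Incorporation bias is the analog IC50 divided by the natural-nucleotide (HOMedUTP) IC50.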

[1] = biological target: T1, DeepVent(exo^−) polymerase (Pyrococcus sp., UniProt Q51334, D141A/DEL493-1029/E143A); test: PEP; type: biochemical; conditions: for Incorporation bias (analog IC50/HOMedUTP IC50): DeepVent(exo^−)
T1 sequence (Q51334 with tags, fused parts or gaps D141A/E143A/DEL493-1029): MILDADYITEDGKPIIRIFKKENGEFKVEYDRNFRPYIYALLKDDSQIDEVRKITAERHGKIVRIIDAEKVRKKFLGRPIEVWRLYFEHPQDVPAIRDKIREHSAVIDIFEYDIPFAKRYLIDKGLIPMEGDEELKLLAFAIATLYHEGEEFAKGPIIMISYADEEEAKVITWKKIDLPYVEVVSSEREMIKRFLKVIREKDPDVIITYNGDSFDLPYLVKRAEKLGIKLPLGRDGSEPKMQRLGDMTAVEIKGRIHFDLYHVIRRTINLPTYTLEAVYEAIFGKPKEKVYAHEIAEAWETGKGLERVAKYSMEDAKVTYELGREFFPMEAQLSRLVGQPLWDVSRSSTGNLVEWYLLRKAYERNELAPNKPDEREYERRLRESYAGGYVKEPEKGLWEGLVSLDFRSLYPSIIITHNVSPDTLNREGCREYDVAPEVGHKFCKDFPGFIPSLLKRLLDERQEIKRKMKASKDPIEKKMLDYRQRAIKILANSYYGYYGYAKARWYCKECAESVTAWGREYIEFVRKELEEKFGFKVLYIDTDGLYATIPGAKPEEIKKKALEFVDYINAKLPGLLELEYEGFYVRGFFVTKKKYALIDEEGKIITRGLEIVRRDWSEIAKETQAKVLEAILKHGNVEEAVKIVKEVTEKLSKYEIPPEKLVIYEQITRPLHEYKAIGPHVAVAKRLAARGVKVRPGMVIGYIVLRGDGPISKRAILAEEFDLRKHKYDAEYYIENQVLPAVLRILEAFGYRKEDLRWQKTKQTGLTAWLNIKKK
How it was run: as §1

Taq polymerase = Taq polymerase (Thermus aquaticus, UniProt P19821); test: PEP; type: biochemical; conditions: for IC50 values (activity in words): Taq, Not Active = no visible +1 band in 377 gel image at 100 μM
How it was run: as §1

[2] = Photochemical cleavage studies; type: physicochemical; conditions: for DT50 values (time at which 50% of 2-nitrobenzyl groups were photochemically cleaved): 365 nm UV, incorporated in primer-1/oligoTemplate-4; for DT50 in sodium azide compared with the FBD solution: 50 mM sodium azide vs FBD; for DT50 faster than the parent dU.I analog: azide solution
How it was run: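 Analogs (100 nM final) were incorporated as in PEP on BODIPY-FL primer-1/oligoTemplate-4 (10 nM/80 nM). Reactions were quenched in FBD solution (20% formamide, 10 mM Na2EDTA pH 8.0, Blue Dextran) or 50 mM sodium azide. Samples were irradiated at 365 nm for various times, then iced, mixed with formamide stop solution and run on an AB 377 sequencer. DT50 is the time for 50% cleavage, from triplicates ± 1 SD.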

Therminator polymerase = biological target: T2, Therminator polymerase (Thermococcus sp., UniProt Q56366, A485L/D141A/E143A); test: PEP; type: biochemical; conditions: for Incorporation bias (analog IC50/HOMedUTP IC50): Therminator
T2 sequence (Q56366 1-775 D141A/E143A/A485L): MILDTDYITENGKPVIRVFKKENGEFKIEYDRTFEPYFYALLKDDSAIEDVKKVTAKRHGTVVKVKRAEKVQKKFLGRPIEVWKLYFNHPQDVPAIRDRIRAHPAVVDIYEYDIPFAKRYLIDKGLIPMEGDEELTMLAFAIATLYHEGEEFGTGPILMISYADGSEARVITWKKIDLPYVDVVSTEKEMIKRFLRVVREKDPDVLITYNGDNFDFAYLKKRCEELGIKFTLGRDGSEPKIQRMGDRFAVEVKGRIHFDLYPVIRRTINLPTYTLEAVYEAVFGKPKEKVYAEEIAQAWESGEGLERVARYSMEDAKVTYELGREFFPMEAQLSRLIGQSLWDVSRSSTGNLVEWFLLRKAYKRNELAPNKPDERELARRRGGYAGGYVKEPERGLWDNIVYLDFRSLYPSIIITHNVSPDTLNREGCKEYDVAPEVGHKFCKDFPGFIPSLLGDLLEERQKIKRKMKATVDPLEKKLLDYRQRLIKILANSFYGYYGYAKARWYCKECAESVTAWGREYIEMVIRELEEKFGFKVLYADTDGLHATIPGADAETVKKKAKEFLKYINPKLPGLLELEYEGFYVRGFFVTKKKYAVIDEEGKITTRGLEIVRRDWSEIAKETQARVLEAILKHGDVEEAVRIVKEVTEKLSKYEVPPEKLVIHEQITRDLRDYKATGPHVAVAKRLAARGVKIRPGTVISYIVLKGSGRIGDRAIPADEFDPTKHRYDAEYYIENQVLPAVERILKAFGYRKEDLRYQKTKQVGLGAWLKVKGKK
How it was run: as §1

Sequence of Taq polymerase (P19821 whole entry): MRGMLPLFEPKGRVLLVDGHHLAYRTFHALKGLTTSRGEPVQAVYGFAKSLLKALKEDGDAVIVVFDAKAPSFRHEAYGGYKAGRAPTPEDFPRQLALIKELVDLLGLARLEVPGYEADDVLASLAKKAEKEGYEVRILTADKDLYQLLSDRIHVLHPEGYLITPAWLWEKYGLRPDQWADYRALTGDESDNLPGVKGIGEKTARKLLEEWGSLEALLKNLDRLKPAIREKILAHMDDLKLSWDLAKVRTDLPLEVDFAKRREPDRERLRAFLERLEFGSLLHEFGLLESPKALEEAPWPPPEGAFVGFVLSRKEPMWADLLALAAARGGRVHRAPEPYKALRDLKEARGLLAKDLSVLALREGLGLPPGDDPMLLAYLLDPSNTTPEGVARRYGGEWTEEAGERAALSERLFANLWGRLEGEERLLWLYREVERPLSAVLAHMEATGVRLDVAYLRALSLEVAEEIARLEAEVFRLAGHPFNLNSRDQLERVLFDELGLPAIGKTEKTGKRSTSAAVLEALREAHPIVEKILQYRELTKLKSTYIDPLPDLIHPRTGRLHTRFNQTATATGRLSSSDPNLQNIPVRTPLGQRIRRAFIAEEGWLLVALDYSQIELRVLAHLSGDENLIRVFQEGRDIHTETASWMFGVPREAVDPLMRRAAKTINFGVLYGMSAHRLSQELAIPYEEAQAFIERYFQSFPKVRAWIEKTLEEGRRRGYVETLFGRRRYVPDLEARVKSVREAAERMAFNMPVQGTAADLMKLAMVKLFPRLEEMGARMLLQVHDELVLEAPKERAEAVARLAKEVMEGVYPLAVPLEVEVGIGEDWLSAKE

SMILES | IC50 (Klenow(exo^−) polymerase) [µM] | Incorporation bias (analog IC50/HOMedUTP IC50) (Klenow(exo^−) polymerase; Klenow(exo^−)) | IC50 [1] [µM] | Incorporation bias (analog IC50/HOMedUTP IC50) [1] | IC50 values (activity in words) (Taq polymerase) | DT50 values (time at which 50% of 2-nitrobenzyl groups were photochemically cleaved) ([2]; 50 mM NaN3) [s] | DT50 in sodium azide compared with the FBD solution [2] | DT50 values (time at which 50% of 2-nitrobenzyl groups were photochemically cleaved) ([2]; FBD solution) [s] | DT50 faster than the parent dU.I analog [2] | Incorporation bias (analog IC50/HOMedUTP IC50) (Therminator polymerase) | IC50 values (activity in words) (Klenow(exo^−) polymerase; Klenow(exo^−), Not Active = no visible +1 band in 377 gel image at 100 μM) | IC50 (Taq polymerase) [µM] | IC50 (Therminator polymerase) [µM]
CC(OCc1cn([C@H]2C[C@H](O)[C@@H](COP(=O)(O)OP(=O)(O)OP(=O)(O)O)O2)c(=O)[nH]c1=O)c1ccccc1[N+](=O)[O-] (mixture of isomers) [dU.II, 5-[1-(2-Nitrophenyl)ethyloxy]methyl-2'-deoxyuridine-5’-triphosphate] | 2.4 ± 0.1 | 1500 | 0.017 ± 0.001 | 6.3 | no activity at all; also recorded: Not Active^a | 2.0 ± 0.1 | approximately three-fold lower | 7.4 ± 1.2 | 33-60% | 1.0 | – | – | –
CC(C)C(OCc1cn([C@H]2C[C@H](O)[C@@H](COP(=O)(O)OP(=O)(O)OP(=O)(O)O)O2)c(=O)[nH]c1=O)c1ccccc1[N+](=O)[O-] (mixture of isomers) [dU.III, 5-[1-(2-Nitrophenyl)-2-methyl-propyloxy]methyl-2'-deoxyuridine-5’-triphosphate] | – | – | 0.22 ± 0.02 | 80 | none of the Family A polymerases showed any activity; also recorded: Not Active^a | 2.4 ± 0.2 | approximately three-fold lower | 8.8 ± 0.8 | 33-60% | 1.4 | Not Active^a | – | –
O=c1[nH]c(=O)n([C@H]2C[C@H](O)[C@@H](COP(=O)(O)OP(=O)(O)OP(=O)(O)O)O2)cc1COCc1ccccc1[N+](=O)[O-] [dU.I, 5-(2-Nitrobenzyloxy)methyl-2'-deoxyuridine-5’-triphosphate] | 0.048 ± 0.004 | 30 | 0.0049 ± 0.001 | 1.8 | – | 3.2 ± 0.1 | approximately three-fold lower | 8.7 ± 0.9 | – | 1.1 | – | 50 | 0.0018 ± 0.0001
